# Experimental data: publication PMC2897705 (Biochemistry, 2010)
# Assays:
# Assay type in all cases: biochemical
# LRRK2 [1] = target: T1, LRRK2 (Mus musculus, UniProt Q5S006); test: Radiometric TLC assay of LRRK2-catalyzed GTP hydrolysis; conditions: for Ki: read-out: apparent dissociation constant Ki,app
# How it was run: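 LRRK2 purified from BAC-transgenic mouse brain (30 nM) starts GTP hydrolysis with GTP plus [α-33P]-GTP. Runs are in triplicate, 20 min at room temperature, stopped with 20 mM EDTA. [α-33P]-GDP is resolved on PEI-cellulose TLC (0.5 M KH2PO4, pH 3.4) and counted by scintillation. Initial velocities versus [GTP] are fitted to Michaelis–Menten.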
# LRRK2 [2] = target: T1, LRRK2; test: Radiometric assay of LRRK2-catalyzed LRRKtide phosphorylation; conditions: for effect of nucleotide on kinase activity: LRRKtide phosphorylation, data not shown
# LRRK2 [3] = target: T1, LRRK2; test: TR-FRET assay of LRRK2-catalyzed PLK-peptide phosphorylation
# How it was run: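 Mouse-brain-derived LRRK2 (4 nM) phosphorylates PLK-peptide (RRRSLLE) with varied ATP. Runs are in duplicate, 4 h at room temperature, stopped with 10 mM EDTA, then 2 h with 2 nM Eu-anti-phospho-PLK before the TR-FRET read. For inhibitor studies, ATP is varied at 100 nM PLK-peptide with test compound 0–16.7 µM. Initial velocities are fitted by nonlinear least squares.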
# [4] = 200 µM GTP, 0.5 mM ADP, 0.5 mM ATP or 1 µM PLK
# T1 sequence (Q5S006 whole entry): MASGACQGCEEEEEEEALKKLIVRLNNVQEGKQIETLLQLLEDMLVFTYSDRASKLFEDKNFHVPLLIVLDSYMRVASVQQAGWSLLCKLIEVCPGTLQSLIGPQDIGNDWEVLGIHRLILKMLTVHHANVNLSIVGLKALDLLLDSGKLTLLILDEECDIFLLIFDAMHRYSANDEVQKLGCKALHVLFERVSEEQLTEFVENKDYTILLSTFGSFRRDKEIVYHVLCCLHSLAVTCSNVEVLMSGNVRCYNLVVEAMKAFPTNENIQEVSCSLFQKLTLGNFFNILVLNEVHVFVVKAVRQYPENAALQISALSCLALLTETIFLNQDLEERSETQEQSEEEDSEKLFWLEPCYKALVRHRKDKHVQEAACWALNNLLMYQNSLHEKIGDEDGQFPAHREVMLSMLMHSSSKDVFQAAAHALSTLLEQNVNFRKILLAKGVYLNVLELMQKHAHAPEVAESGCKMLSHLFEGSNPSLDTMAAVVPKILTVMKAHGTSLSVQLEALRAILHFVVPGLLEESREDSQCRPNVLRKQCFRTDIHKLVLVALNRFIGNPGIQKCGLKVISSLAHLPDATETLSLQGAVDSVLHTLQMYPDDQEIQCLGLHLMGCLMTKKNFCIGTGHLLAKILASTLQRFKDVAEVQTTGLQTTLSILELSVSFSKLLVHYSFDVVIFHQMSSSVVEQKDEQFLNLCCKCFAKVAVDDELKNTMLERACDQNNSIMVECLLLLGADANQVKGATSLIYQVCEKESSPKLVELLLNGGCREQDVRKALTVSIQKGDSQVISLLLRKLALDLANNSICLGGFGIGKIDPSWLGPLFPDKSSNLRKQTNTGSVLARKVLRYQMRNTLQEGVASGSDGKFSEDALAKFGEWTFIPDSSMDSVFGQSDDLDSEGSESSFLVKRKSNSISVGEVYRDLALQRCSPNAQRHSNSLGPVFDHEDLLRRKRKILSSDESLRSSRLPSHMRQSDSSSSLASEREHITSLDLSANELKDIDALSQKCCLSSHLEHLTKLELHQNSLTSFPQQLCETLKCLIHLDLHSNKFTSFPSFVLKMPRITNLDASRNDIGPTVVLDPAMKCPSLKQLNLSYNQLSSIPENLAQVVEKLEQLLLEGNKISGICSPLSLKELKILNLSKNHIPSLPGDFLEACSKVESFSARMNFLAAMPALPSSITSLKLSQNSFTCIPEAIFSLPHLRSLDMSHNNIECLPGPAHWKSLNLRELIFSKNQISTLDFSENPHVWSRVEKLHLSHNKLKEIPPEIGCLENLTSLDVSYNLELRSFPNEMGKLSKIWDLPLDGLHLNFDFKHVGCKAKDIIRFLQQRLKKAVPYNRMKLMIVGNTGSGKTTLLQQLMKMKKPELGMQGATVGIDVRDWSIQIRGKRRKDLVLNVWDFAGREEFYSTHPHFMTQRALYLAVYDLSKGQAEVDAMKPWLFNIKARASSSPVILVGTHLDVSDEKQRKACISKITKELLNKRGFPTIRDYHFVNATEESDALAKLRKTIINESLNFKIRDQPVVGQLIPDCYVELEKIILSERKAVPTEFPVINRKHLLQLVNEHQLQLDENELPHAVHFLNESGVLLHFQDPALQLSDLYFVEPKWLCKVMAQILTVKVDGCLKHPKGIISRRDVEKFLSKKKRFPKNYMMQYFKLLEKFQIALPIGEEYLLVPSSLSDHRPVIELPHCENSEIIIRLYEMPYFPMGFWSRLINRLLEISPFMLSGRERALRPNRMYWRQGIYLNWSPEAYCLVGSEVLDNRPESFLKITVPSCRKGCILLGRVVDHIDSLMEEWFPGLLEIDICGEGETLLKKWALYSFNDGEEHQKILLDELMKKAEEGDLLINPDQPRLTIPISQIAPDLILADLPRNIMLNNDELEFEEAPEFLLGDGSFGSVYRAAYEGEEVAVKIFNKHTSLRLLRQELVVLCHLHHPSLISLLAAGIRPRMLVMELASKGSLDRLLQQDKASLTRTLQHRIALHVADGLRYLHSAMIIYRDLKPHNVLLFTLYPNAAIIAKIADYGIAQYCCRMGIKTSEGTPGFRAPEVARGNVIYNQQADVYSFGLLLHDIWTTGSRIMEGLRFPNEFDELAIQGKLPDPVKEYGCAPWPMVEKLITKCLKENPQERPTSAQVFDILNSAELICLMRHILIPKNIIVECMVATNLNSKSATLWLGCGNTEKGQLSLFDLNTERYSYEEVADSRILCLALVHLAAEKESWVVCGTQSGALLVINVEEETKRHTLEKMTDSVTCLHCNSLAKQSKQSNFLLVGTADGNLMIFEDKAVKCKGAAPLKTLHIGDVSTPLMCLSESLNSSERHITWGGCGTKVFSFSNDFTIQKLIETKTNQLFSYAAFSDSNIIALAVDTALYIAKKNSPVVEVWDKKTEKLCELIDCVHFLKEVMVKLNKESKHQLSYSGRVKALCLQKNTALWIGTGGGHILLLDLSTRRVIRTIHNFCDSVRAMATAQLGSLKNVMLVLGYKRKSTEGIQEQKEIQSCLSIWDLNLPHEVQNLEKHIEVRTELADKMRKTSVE
smiles,measurement,setting,value
Nc1ncnc2c1ncn2[C@@H]1O[C@H](COP(=O)(O)OP(=O)(O)O)[C@@H](O)[C@H]1O [ADP],"difference in dissociation constants, GTPase vs kinase reaction",LRRK2 [1],30 fold
same,inhibition of GTPase activity,LRRK2 [1]; [4],Inhibition of GTPase activity was detected
same,Ki,LRRK2 [1]; 200 µM GTP,600 ± 100 µM
Nc1ncnc2c1ncn2[C@@H]1O[C@H](COP(=O)(O)O)[C@@H](O)[C@H]1O [AMP],"difference of Ki,e between PLK-peptide and LRRKtide reactions",LRRK2 [2],5 fold
same,Ki,"LRRK2 [2]; read-out: Ki,e, LRRKtide as phosphoryl acceptor",12 µM
same,Ki,"LRRK2 [3]; read-out: Ki,e, PLK-peptide as phosphoryl acceptor",2.5 µM
Nc1ncnc2c1ncn2[C@@H]1O[C@H](COP(=O)(O)OP(=O)(O)OP(=O)(O)O)[C@@H](O)[C@H]1O [ATP],inhibition of GTPase activity,LRRK2 [1]; [4],Inhibition of GTPase activity was detected
same,KA (KATP),"LRRK2 [2]; ATP with LRRKtide as phosphoryl acceptor, global fit",67 ± 6.4 µM
same,KA (KATP),"LRRK2 [3]; ATP with PLK-peptide as phosphoryl acceptor, global fit",13 ± 2.9 µM
Nc1nc2c(ncn2[C@@H]2O[C@H](COP(=O)(O)OP(=O)(O)O)[C@@H](O)[C@H]2O)c(=O)[nH]1 [GDP],Ki,LRRK2 [1]; 200 µM GTP,97 ± 16 µM
same,effect of nucleotide on kinase activity,LRRK2 [2],no significant activation or inhibition of kinase activity was detected
Nc1nc2c(ncn2[C@@H]2O[C@H](COP(=O)(O)O)[C@@H](O)[C@H]2O)c(=O)[nH]1 [GMP],Ki,LRRK2 [1]; 200 µM GTP,2900 ± 300 µM
same,effect of nucleotide on kinase activity,LRRK2 [2],no significant activation or inhibition of kinase activity was detected
Nc1nc2c(ncn2[C@@H]2O[C@H](COP(=O)(O)OP(=O)(O)OP(=O)(O)O)[C@@H](O)[C@H]2O)c(=O)[nH]1 [GTP],solvent isotope effect ^Dkcat,"LRRK2 [1]; 1 mM GTP, pH 7.4, D2O molar fraction 0.86, four experiments",0.97 ± 0.04
same,kcat,LRRK2 [1]; GTP hydrolysis,0.23 ± 0.02 s⁻¹
same,Km,"LRRK2 [1]; read-out: Km (KGTP), GTP hydrolysis",210 ± 29 µM
same,effect of nucleotide on kinase activity,LRRK2 [2],no significant activation or inhibition of kinase activity was detected
CN[C@@H]1C[C@H]2O[C@@](C)([C@@H]1OC)n1c3ccccc3c3c4c(c5c6ccccc6n2c5c31)C(=O)NC4 [staurosporine],inhibition of GTPase activity,LRRK2 [1]; data not shown,does not inhibit GTPase activity at all
same,inhibition of LRRK2 kinase activity,"LRRK2 [3]; kinase assay not specified, data not shown",inhibits LRRK2 kinase activity
